According to the array DNA melting data of Ke et al. (doi:10.1101/2024.01.08.574731):

Legend:
[1] = melting temperature; fluorescence melt of hairpins on a sequencing array, two-state fit, raised by 9.35 °C to match UV melts; settings: sodium 0.088 M
In short: (§1)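 Two-state fits, bootstrapped, provided melting temperature and folding enthalpy from Cy3 fluorescence normalised to pre-quench Cy3 and to control constructs. Library hairpins with annealed Cy3 and quencher oligos were imaged on a sequenced MiSeq flow cell in 50 mM Na-HEPES pH 8.0, 25 mM NaCl, at 2.5 °C intervals up to 60 °C. Four replicates were combined with inverse-variance weighting. A 9.35 °C upward shift was applied to fitted temperatures to match UV melts.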

[2] = folding enthalpy; higher = less favourable; fluorescence melt of hairpins on a sequencing array, two-state fit; settings: sodium 0.088 M
In short: as §1

Sequence | Tm [1] | folding enthalpy [2]
GTCTACGGAAACGTAAAC ((.((((....)))).)) | 27.7 °C | -14.4 kcal/mol
GCTGTACGAAAGTATAGC (((.(((....))).))) | 54 °C | -39.6 kcal/mol
GTCGCAGGAAACTGTGGC (.(.(((....))).).) | 42.8 °C | -29.9 kcal/mol
GAACGTGGAAACACGCTC ((.((((....)))).)) | 44 °C | -18.2 kcal/mol
GCGAGAGTTCGC ((((....)))) | 47.5 °C | -16.3 kcal/mol
GATCGCACTTGCGATC ((((((....)))))) | 69.1 °C | -32.3 kcal/mol
GGTATTCGAAAGAACACC (((.(((....))).))) | 39.3 °C | -29.4 kcal/mol
GATCACGTGGGTGATC ((((((....)))))) | 57.1 °C | -39.5 kcal/mol
GCATCCGAAAGGAGCTGC ((((((....)))..))) | 50.6 °C | -19.2 kcal/mol
GCCCCTGCGAAAGCAGGC (((..(((....)))))) | 42.4 °C | -4.68 kcal/mol
GATCGACTAGTCGATC ((((((....)))))) | 63.7 °C | -45.6 kcal/mol
GATCGGGGCACCGATC ((((((....)))))) | 65.9 °C | -34.9 kcal/mol
GCTTCCGGAAACGGAGGC ((.((((....)))).)) | 54.6 °C | -36.4 kcal/mol
GACGACGAAAGTCCAGTC ((((((....)))..))) | 36.2 °C | -21.5 kcal/mol
GTATATCGAAAGATGTAC (((.(((....))).))) | 44.5 °C | -31.9 kcal/mol
GCTGTACGAAAGTAAAGC (((.(((....))).))) | 49.6 °C | -30.2 kcal/mol
GCATGGCGAAAGCCCTGC (((.(((....))).))) | 53 °C | -45.3 kcal/mol
GGTCTGCGAAAGCAAACC (((.(((....))).))) | 47.1 °C | -26.9 kcal/mol
GAGAGGGGAAACCTTCTC ((((.((....)).)))) | 40.3 °C | -27.4 kcal/mol
CGATACCGGAAACGGTCG (((..(((....)))))) | 35.1 °C | -12.3 kcal/mol
GGGTCCCGAAAGGGCCC (((.(((....)))))) | 68 °C | -29.5 kcal/mol
GCGGACGAAAGTCGTCGC ((((((....)))..))) | 52.6 °C | -22.8 kcal/mol
GAGTGCGGAAACGCATTC ((.((((....)))).)) | 51.9 °C | -23.8 kcal/mol

Sequence | Tm [1] | folding enthalpy [2]
GTGTCAGGAAACCAACAC ((((..(....)..)))) | 28 °C | -13.5 kcal/mol
GCTCGGCGAAAGCTGGGC ((.(.((....)).).)) | 60.9 °C | -26.2 kcal/mol
GTGCACGAAAGTGAACAC ((((((....)))..))) | 52 °C | -15.4 kcal/mol
CGTGGCCGGAAACGGACG (((..(((....)))))) | 44.2 °C | -10.8 kcal/mol
GACTGCGAAAGCACCGTC ((((((....)))..))) | 37.6 °C | -10.7 kcal/mol
GGGTCTGGAAACAGGCTC (.(.(((....))).).) | 39.9 °C | -23.2 kcal/mol
GCACTCGGAAACGAATGC (((.(((....))).))) | 45.1 °C | -33.5 kcal/mol
GCACAGCGAAAGCTTAGC ((..(((....)))..)) | 31.8 °C | -10.9 kcal/mol
GCTAGCGAAAGCTGAGC ((((((....))).))) | 49.9 °C | -28.5 kcal/mol
GCGTTTCGAAAGAACGC (((.(((....)))))) | 57.6 °C | -33.8 kcal/mol
GTTAGACGAAAGTCAAAC (((.(((....))).))) | 43.6 °C | -18.6 kcal/mol
CGTCCGGAAACGGCACG ((((((....))).))) | 47.6 °C | -22.5 kcal/mol
GATCGGACCCCCGATC ((((((....)))))) | 54.7 °C | -32.9 kcal/mol
GCGAAGATTCGC ((((....)))) | 49 °C | -21.8 kcal/mol
GCGATGCGAAAGCAAGGC ((..(((....)))..)) | 42.3 °C | -17.2 kcal/mol
GCCATGTCGAAAGACGGC (((..(((....)))))) | 51.5 °C | -20.1 kcal/mol
GCAGCGGGAAACCGCCGC ((.((((....)))).)) | 55.2 °C | -18.6 kcal/mol
GATCCCGCCCGGGATC ((((((....)))))) | 67.1 °C | -32.8 kcal/mol
GCCGGGCGAAAGCCTTGC ((..(((....)))..)) | 40.2 °C | -12.4 kcal/mol
GATCAACCCTTGATC ((((((...)))))) | 43.6 °C | -30.4 kcal/mol
GGATATGGAAACGTATCC (((((.(....).))))) | 43.4 °C | -35.5 kcal/mol
GATCAACGTATTGATC ((((((....)))))) | 44.1 °C | -26.9 kcal/mol
GCTGTGCGAAAGCTTAGC (((..((....))..))) | 41.9 °C | -22.5 kcal/mol

Sequence | Tm [1] | folding enthalpy [2]
GCATGGCGAAAGCGAAGC ((.(.((....)).).)) | 35.4 °C | -11.7 kcal/mol
GCTGGGCGAAAGCTCTGC ((.(.((....)).).)) | 53.1 °C | -22.3 kcal/mol
GCTTTATCGAAAGATAGC (((..(((....)))))) | 31.6 °C | -12.2 kcal/mol
GATCGCTTATGCGATC ((((((....)))))) | 68.1 °C | -33.8 kcal/mol
GATCTAGAGATAGATC ((((((....)))))) | 39.1 °C | -26.2 kcal/mol
GTCGAAGGAAACTTCAAC ((.((((....)))).)) | 26.9 °C | -12.4 kcal/mol
GTACCCGGAAACGGGTGC (.(((((....))))).) | 60.1 °C | -20.1 kcal/mol
GGCCCCGAAAGGGCAGCC ((((((....)))..))) | 58.6 °C | -12.8 kcal/mol
GCTTGCGAAAGCAAAAGC ((((((....)))..))) | 52.8 °C | -17.8 kcal/mol
GATCATAATGATGATC ((((((....)))))) | 45.6 °C | -29.9 kcal/mol
GATCAGACTTCTGATC ((((((....)))))) | 50.3 °C | -36.3 kcal/mol
GATCGAGTTCTCGATC ((((((....)))))) | 55.9 °C | -39.6 kcal/mol
CGATCGGAAACGAGTTCG ((((((....)))..))) | 34.3 °C | -20.5 kcal/mol
GTAGCTGAAAAGCTAC ((((((....)))))) | 60 °C | -37.9 kcal/mol
GCGTAGCCGAAAGGCCGC (((..(((....)))))) | 58 °C | -16.8 kcal/mol
GATCAACGGGTTGATC ((((((....)))))) | 56.8 °C | -36.7 kcal/mol
GGTAACGGAAACGTTGTC (..((((....))))..) | 31.6 °C | -16.8 kcal/mol
GCTAAAGCGAAAGCTAGC (((..(((....)))))) | 47.3 °C | -21.4 kcal/mol
GATTTACGAAAGTAATC (((.(((....)))))) | 32 °C | -17.8 kcal/mol
GGCTCTGCGAAAGCAGCC (((..(((....)))))) | 40.6 °C | -9.66 kcal/mol
GAGCTGGGAAACCAACTC (((.(((....))).))) | 39.9 °C | -32 kcal/mol
GATCCTAACAAGGATC ((((((....)))))) | 51.5 °C | -32.6 kcal/mol
GCCGAGGGAAACTTCGGC (((((.(....).))))) | 56.8 °C | -46.2 kcal/mol

Sequence | Tm [1] | folding enthalpy [2]
GGACCAGGAAACTGATCC (((.(((....))).))) | 40.3 °C | -34.2 kcal/mol
CGGGACGGAAACGTACCG (((.(((....))).))) | 62.4 °C | -42.1 kcal/mol
GTGTACGAAAGTAGCCAC ((((((....)))..))) | 31.9 °C | -14.2 kcal/mol
GATCTCAGCAGAGATC ((((((....)))))) | 58.2 °C | -31.9 kcal/mol
GGAGTGGGAAACCACTCC (((((((....))))))) | 68.2 °C | -38.6 kcal/mol
GCGGGGCGAAAGCCAGGC ((..(((....)))..)) | 59.1 °C | -17.5 kcal/mol
GGACCACCGAAAGGTTCC (((..(((....)))))) | 29.6 °C | -11.2 kcal/mol
GATCCTGGAAACGGGATC (((((.(....).))))) | 50.9 °C | -42.8 kcal/mol
GGTCGCGAAAGCGCCACC ((((((....)))..))) | 47.8 °C | -11.2 kcal/mol
GTCAGCTCGAAAGAGGAC (((..(((....)))))) | 33.4 °C | -17.7 kcal/mol
GATCACACTTGTGATC ((((((....)))))) | 56.4 °C | -39.4 kcal/mol
AGTCGGAAACGACT (((((....))))) | 54.3 °C | -20.1 kcal/mol
GACTGAGGAAACTCAGCC (.(((((....))))).) | 43.4 °C | -16.9 kcal/mol
CGTTTACGGAAACGTACG (((..(((....)))))) | 40.1 °C | -19.2 kcal/mol
GCGTTCGCGAAAGCGCGC (((..(((....)))))) | 52.7 °C | -19.3 kcal/mol
GCGCGCGAAAGCGCTCGC ((((((....)))..))) | 59.4 °C | -10.5 kcal/mol
GATCGAGGAAACTCGATC (((((((....))))))) | 62.7 °C | -44.5 kcal/mol
GATCGCGGAAACGCGGTC ((.((((....)))).)) | 62.8 °C | -22.8 kcal/mol
GCAGTCCCGAAAGGGTGC (((..(((....)))))) | 43.5 °C | -15.3 kcal/mol
GGACTGTCGAAAGACTCC (((..(((....)))))) | 21.5 °C | -5.54 kcal/mol
GTTCGCGAAAGCGCGAAC ((((((....)))..))) | 65 °C | -27.4 kcal/mol
GATCAACGTGTTGATC ((((((....)))))) | 57.4 °C | -60.2 kcal/mol
GTTTCGGAAACGAAAC ((((((....)))))) | 56.9 °C | -35.9 kcal/mol
